According to ChEMBL document CHEMBL1811786, “Identification of MK-5710 ((8aS)-8a-methyl-1,3-dioxo-2-[(1S,2R)-2-phenylcyclo- propyl]-N-(1-phenyl-1H-pyrazol-5-yl)hexahydro-imidazo[1,5-a]pyrazine-7(1H)-carboxamide), a potent smoothened antagonist for use in Hedgehog pathway dependent malignancies, part 2” (Bioorg Med Chem Lett, 2011):

How the values were obtained:
Protein smoothened [1] = target: T1, Protein smoothened (Homo sapiens, UniProt Q99835); test: Displacement of BODIPY-cyclopamine from human Smo expressed in HEK293 cells in presence of 2% fetal calf serum; type: cell-based
Summary of the method: (§1)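 Competition binding: displacement of fluorescently labeled bodipy-cyclopamine from recombinant human Smo expressed in HEK-293 cells. Run in 2% fetal calf serum and, separately, in 20% normal human serum. IC50 values are means of at least five experiments.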

Protein smoothened [2] = target: T1, Protein smoothened; test: Displacement of BODIPY-cyclopamine from human Smo expressed in HEK293 cells in presence of 20% normal human serum; type: cell-based; summary of the method: as §1
Rattus norvegicus = species on record: Rattus norvegicus; test: Clearance in rat; type: ADME, organism-based; settings: in vivo
[3] = Half life in rat; type: ADME, organism-based; settings: in vivo
[4] = Volume of distribution at steady state in rat; type: ADME, organism-based; settings: in vivo, read-out: Vdss
Canis familiaris = species on record: Canis familiaris; test: Clearance in dog; type: ADME, organism-based, Canis lupus familiaris; settings: in vivo
[5] = Half life in dog; type: ADME, organism-based, Canis lupus familiaris; settings: in vivo
[6] = Volume of distribution at steady state in dog; type: ADME, organism-based, Canis lupus familiaris; settings: in vivo, read-out: Vdss
[7] = Oral bioavailability in rat; type: ADME, organism-based; settings: in vivo

T1 sequence (Q99835 whole entry): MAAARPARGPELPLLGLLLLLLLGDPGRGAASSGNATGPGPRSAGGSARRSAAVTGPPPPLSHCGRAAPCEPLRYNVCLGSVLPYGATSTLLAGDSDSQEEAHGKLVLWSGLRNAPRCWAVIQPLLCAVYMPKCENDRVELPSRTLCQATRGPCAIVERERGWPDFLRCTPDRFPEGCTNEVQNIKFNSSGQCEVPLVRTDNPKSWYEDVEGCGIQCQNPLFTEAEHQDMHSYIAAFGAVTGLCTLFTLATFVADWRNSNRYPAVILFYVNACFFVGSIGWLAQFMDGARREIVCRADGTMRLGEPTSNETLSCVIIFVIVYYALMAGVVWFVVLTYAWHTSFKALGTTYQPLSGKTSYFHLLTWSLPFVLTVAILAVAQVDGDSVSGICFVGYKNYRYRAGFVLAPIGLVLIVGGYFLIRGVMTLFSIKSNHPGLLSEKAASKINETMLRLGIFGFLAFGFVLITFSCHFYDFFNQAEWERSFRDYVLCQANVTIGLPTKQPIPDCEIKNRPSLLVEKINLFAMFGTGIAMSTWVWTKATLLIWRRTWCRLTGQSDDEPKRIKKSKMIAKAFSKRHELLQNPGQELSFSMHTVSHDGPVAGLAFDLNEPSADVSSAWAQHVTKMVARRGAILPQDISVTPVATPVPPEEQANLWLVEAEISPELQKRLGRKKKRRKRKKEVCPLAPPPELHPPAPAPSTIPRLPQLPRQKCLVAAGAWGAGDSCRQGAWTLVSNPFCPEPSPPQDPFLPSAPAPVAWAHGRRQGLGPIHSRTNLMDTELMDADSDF

Row | Structure (SMILES) | IC50 (Protein smoothened [1]) [nM] | IC50 (Protein smoothened [2]) [nM] | clearance (Rattus norvegicus) [mL/min/kg] | half-life [3] [h] | Vd [4] [L/kg] | clearance (Canis familiaris) [mL/min/kg] | half-life [5] [h] | Vd [6] [L/kg] | bioavailability [7] [%]
1 | O=C(Nc1ccccc1-c1ccccc1)N1CCN2C(=O)N(C3CC3c3ccccc3)C(=O)C2C1 (stereo in doubt; 6) | 35 |  |  |  |  |  |  |  | 
2 | C[C@]12CN(C(=O)Nc3ccccc3-c3ccccc3)CCN1C(=O)N([C@H]1C[C@@H]1c1ccccc1)C2=O | 1200 | 1600 |  |  |  |  |  |  | 
3 | O=C(Nc1ccnn1-c1cccc(Cl)c1)N1CCN2C(=O)N([C@H]3C[C@@H]3c3ccccc3)C(=O)[C@@H]2C1 | 18 | 32 |  |  |  |  |  |  | 
4 | O=C(Nc1c(Cl)cc(F)cc1Cl)N1CCN2C(=O)N([C@H]3C[C@@H]3c3ccccc3)C(=O)[C@@H]2C1 | 180 | 520 |  |  |  |  |  |  | 
5 | CS(=O)(=O)c1cc(Cl)c(NC(=O)N2CCN3C(=O)N([C@H]4C[C@@H]4c4ccccc4)C(=O)[C@@H]3C2)c(Cl)c1 | 42 | 68 | 5 | 3.2 | 0.6 | 1.7 | 1 | 0.3 | 74
6 | N#Cc1cccc(-c2ncccc2NC(=O)N2CCN3C(=O)N([C@H]4C[C@@H]4c4ccccc4)C(=O)[C@@H]3C2)c1 | 16 | 22 | 48 | 3.8 | 6 |  |  |  | 43
7 | O=C(Nc1cccnc1-c1ccsc1)N1CCN2C(=O)N([C@H]3C[C@@H]3c3ccccc3)C(=O)[C@@H]2C1 | 21 | 42 | 58 | 10 | 10 | 7.6 | 3.1 | 1 | 41
8 | O=C(Nc1cccc(Cl)c1Cl)N1CCN2C(=O)N([C@@H]3C[C@H]3c3ccccc3)C(=O)[C@@H]2C1 | 670 |  |  |  |  |  |  |  | 
9 | O=C(Nc1ccccc1-c1ccccc1)N1CCN2C(=O)N(C3CC3c3ccccc3)C(=O)C2C1 (stereo in doubt; 3) | 48 |  |  |  |  |  |  |  | 
10 | C[C@@]12CN(C(=O)Nc3ccccc3-c3ccccc3)CCN1C(=O)N([C@H]1C[C@@H]1c1ccccc1)C2=O | 19 | 60 |  |  |  |  |  |  | 
11 | O=C(Nc1cccnc1-c1cccc(Cl)c1)N1CCN2C(=O)N([C@H]3C[C@@H]3c3ccccc3)C(=O)[C@@H]2C1 | 4 | 15 | 54 | 1.3 | 4.1 |  |  |  | 
